B1: tRNA (parent)
chain: GUUCCGUUGGCGUAAUGGUAACGCGUCUCCCUCCUAAGGAGAAGACUGCGGGUUCGAGUCCCGUACGGAACG

Variants of: B1
Experiment: yeast fitness, log relative to wild type (ln ratio); higher = fitter; tRNA-Arg(CCU), competitive growth, 37 C, 1 M NaCl
Summary of the method: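 BY4742 cells without the chromosomal tRNA-Arg(CCU) gene carried a combinatorial variant library on a HIS3 centromeric plasmid, from two independent transformations. After 4 generations in SC-HIS at 30 °C, pools spent ~6.5 generations (~26.5 h) in SC-HIS 1M NaCl at 37 °C, giving three outputs per input, and 125 bp paired-end Illumina reads counted the variants. Fitness is the natural log of each genotype's generations over the wild type's, with generations taken as OD-scaled log2 output/input frequency weighted by inverse variance across replicates.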

Row | Variant | yeast fitness (ln)
1 | GUUCCUUUGGCGUAAUGGUAACGCGUCUCCCUCCUAAGGAGACGACUGCGGGUUCGAGUCCCGUAAGGGUUG [G6U A43C C66A A69G A70U C71U] | -0.39
2 | GUUCCAUUGGCGUAAUGGUAACGCGUUUCCCUCCUAAGGAGACGACUGCGGGUUCGAGUCCCGUACGGAUCG [G6A C27U A43C A70U] | -0.263
3 | GGUCCUUUGGCGUAAUGGUAACGCGUCUCCCUCCUAAGGAGAAGAUUGCGGGUUCGAGUCCCGUAUGGAUUG [U2G G6U C46U C66U A70U C71U] | -0.643
4 | GCUCCUUUGGCGUAAUGGUAACGCGUUUCCCUCCUAAGGAGACGACUGCGGGUUCGAGUCCCGUAAGGAACG [U2C G6U C27U A43C C66A] | -0.104
5 | GCUCCGUUGGCGUAAUGGUAACGCGUCUCCCUCCUAAGGAGAAGACUGCGGGUUCGAGUCCCGUAUGGGAUG [U2C C66U A69G C71U] | -0.311
6 | GCUCCGUUGGCGUAAUGGUAACGCGUCUCCCUCCUAAGGAGACGACUGCGGGUUCGAGUCCCGUAAGGGUUG [U2C A43C C66A A69G A70U C71U] | -0.368
7 | ACUCCGUUGGCGUAAUGGUAACGCGUCUCCCUCCUAAGGAGACGAUUGCGGGUUCGAGUCCCGUACGGAGUG [G1A U2C A43C C46U A70G C71U] | -0.00628
8 | AGUCCUUUGGCGUAAUGGUAACGCGUCUCCCUCCUAAGGAGACGACUGCGGGUUCGAGUCCCGUAAGGAUCG [G1A U2G G6U A43C C66A A70U] | -0.282
9 | GUUCCUUUGGCGUAAUGGUAACGCGUCUCCCUCCUAAGGAGACGACUGCGGGUUCGAGUCCCGUACGGGAUG [G6U A43C A69G C71U] | -0.389
10 | GGUCCAUUGGCGUAAUGGUAACGCGUUUCCCUCCUAAGGAGACGAUUGCGGGUUCGAGUCCCGUAUGGAGCG [U2G G6A C27U A43C C46U C66U A70G] | -0.143
11 | GCUCCAUUGGCGUAAUGGUAACGCGUCUCCCUCCUAAGGAGAAGACUGCGGGUUCGAGUCCCGUACGGAGUG [U2C G6A A70G C71U] | -0.105
12 | AGUCCGUUGGCGUAAUGGUAACGCGUUUCCCUCCUAAGGAGAAGAUUGCGGGUUCGAGUCCCGUAAGGAACG [G1A U2G C27U C46U C66A] | -0.0584
13 | GCUCCGUUGGCGUAAUGGUAACGCGUCUCCCUCCUAAGGAGAAGAUUGCGGGUUCGAGUCCCGUAUGGAUUG [U2C C46U C66U A70U C71U] | -0.155
14 | GCUCCAUUGGCGUAAUGGUAACGCGUUUCCCUCCUAAGGAGACGAUUGCGGGUUCGAGUCCCGUAAGGAGCG [U2C G6A C27U A43C C46U C66A A70G] | -0.101
15 | AGUCCAUUGGCGUAAUGGUAACGCGUUUCCCUCCUAAGGAGACGAUUGCGGGUUCGAGUCCCGUACGGAUUG [G1A U2G G6A C27U A43C C46U A70U C71U] | -0.307
16 | GGUCCAUUGGCGUAAUGGUAACGCGUCUCCCUCCUAAGGAGAAGACUGCGGGUUCGAGUCCCGUACGGAACG [U2G G6A] | -0.00406
17 | AGUCCGUUGGCGUAAUGGUAACGCGUCUCCCUCCUAAGGAGAAGAUUGCGGGUUCGAGUCCCGUACGGAUCG [G1A U2G C46U A70U] | -0.115
18 | GGUCCUUUGGCGUAAUGGUAACGCGUUUCCCUCCUAAGGAGAAGAUUGCGGGUUCGAGUCCCGUAUGGAAUG [U2G G6U C27U C46U C66U C71U] | -0.246
19 | AUUCCUUUGGCGUAAUGGUAACGCGUUUCCCUCCUAAGGAGAAGACUGCGGGUUCGAGUCCCGUAUGGAUUG [G1A G6U C27U C66U A70U C71U] | -0.461

Row | Variant | yeast fitness (ln)
20 | GGUCCGUUGGCGUAAUGGUAACGCGUCUCCCUCCUAAGGAGACGACUGCGGGUUCGAGUCCCGUACGGGUUG [U2G A43C A69G A70U C71U] | -0.382
21 | GGUCCAUUGGCGUAAUGGUAACGCGUUUCCCUCCUAAGGAGAAGAUUGCGGGUUCGAGUCCCGUACGGAAUG [U2G G6A C27U C46U C71U] | -0.128
22 | AUUCCGUUGGCGUAAUGGUAACGCGUCUCCCUCCUAAGGAGAAGAUUGCGGGUUCGAGUCCCGUACGGAUUG [G1A C46U A70U C71U] | -0.0276
23 | GUUCCGUUGGCGUAAUGGUAACGCGUUUCCCUCCUAAGGAGAAGAUUGCGGGUUCGAGUCCCGUACGGGUUG [C27U C46U A69G A70U C71U] | -0.248
24 | GUUCCUUUGGCGUAAUGGUAACGCGUUUCCCUCCUAAGGAGAAGAUUGCGGGUUCGAGUCCCGUAAGGGUCG [G6U C27U C46U C66A A69G A70U] | -0.196
25 | AUUCCUUUGGCGUAAUGGUAACGCGUUUCCCUCCUAAGGAGAAGAUUGCGGGUUCGAGUCCCGUACGGGUCG [G1A G6U C27U C46U A69G A70U] | -0.299
26 | ACUCCGUUGGCGUAAUGGUAACGCGUUUCCCUCCUAAGGAGACGAUUGCGGGUUCGAGUCCCGUACGGGGUG [G1A U2C C27U A43C C46U A69G A70G C71U] | -0.0168
27 | GUUCCGUUGGCGUAAUGGUAACGCGUUUCCCUCCUAAGGAGAAGAUUGCGGGUUCGAGUCCCGUAAGGAUUG [C27U C46U C66A A70U C71U] | -0.13
28 | GGUCCUUUGGCGUAAUGGUAACGCGUUUCCCUCCUAAGGAGAAGAUUGCGGGUUCGAGUCCCGUACGGGUUG [U2G G6U C27U C46U A69G A70U C71U] | -0.387
29 | GGUCCGUUGGCGUAAUGGUAACGCGUUUCCCUCCUAAGGAGACGAUUGCGGGUUCGAGUCCCGUACGGGAUG [U2G C27U A43C C46U A69G C71U] | -0.193
30 | GUUCCGUUGGCGUAAUGGUAACGCGUUUCCCUCCUAAGGAGAAGAUUGCGGGUUCGAGUCCCGUAUGGAUCG [C27U C46U C66U A70U] | -0.0808
31 | ACUCCUUUGGCGUAAUGGUAACGCGUCUCCCUCCUAAGGAGAAGAUUGCGGGUUCGAGUCCCGUACGGAACG [G1A U2C G6U C46U] | 0.0116
32 | AUUCCGUUGGCGUAAUGGUAACGCGUCUCCCUCCUAAGGAGAAGACUGCGGGUUCGAGUCCCGUAUGGAUCG [G1A C66U A70U] | -0.105
33 | GGUCCGUUGGCGUAAUGGUAACGCGUCUCCCUCCUAAGGAGACGACUGCGGGUUCGAGUCCCGUAUGGGGUG [U2G A43C C66U A69G A70G C71U] | -0.304
34 | GCUCCGUUGGCGUAAUGGUAACGCGUCUCCCUCCUAAGGAGAAGAUUGCGGGUUCGAGUCCCGUACGGGGUG [U2C C46U A69G A70G C71U] | -0.0139
35 | AGUCCUUUGGCGUAAUGGUAACGCGUCUCCCUCCUAAGGAGACGAUUGCGGGUUCGAGUCCCGUAUGGAGCG [G1A U2G G6U A43C C46U C66U A70G] | -0.344
36 | GUUCCAUUGGCGUAAUGGUAACGCGUCUCCCUCCUAAGGAGACGAUUGCGGGUUCGAGUCCCGUAUGGGGCG [G6A A43C C46U C66U A69G A70G] | -0.233
37 | GUUCCGUUGGCGUAAUGGUAACGCGUUUCCCUCCUAAGGAGAAGACUGCGGGUUCGAGUCCCGUAUGGAUCG [C27U C66U A70U] | -0.0893
38 | GGUCCUUUGGCGUAAUGGUAACGCGUUUCCCUCCUAAGGAGACGAUUGCGGGUUCGAGUCCCGUAUGGGAUG [U2G G6U C27U A43C C46U C66U A69G C71U] | -0.375

— the RNAGym collection of RNA variant scans (doi:10.1038/s41586-018-0170-7)
